≈ marks a conversion by molar mass, not a printed value. Calls of active or inactive are those of the source. The rule behind the calls is not given here.
How the values were obtained:
Streptococcus pneumoniae = test: Antibacterial activity against Streptococcus pneumoniae ATCC 49619 by broth microdilution assay; assay type: functional
[1] = (§1) Inhibition of Streptococcus pyogenes DNA polymerase 3
In short: (§2)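 S. pyogenes DNA polymerase III holoenzyme system reconstituted in 96- or 384-well format; inhibition read as prevention of duplex DNA formation, detected by fluorescence.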

Staphylococcus aureus [2] = test: Antibacterial activity against Staphylococcus aureus ATCC 29213 by broth microdilution assay; assay type: functional
[3] = Inhibition of mammalian DNA polymerase […] delta
Staphylococcus aureus [4] = test: Antibacterial activity against Staphylococcus aureus ATCC 29213 by broth microdilution assay in presence of 50% human serum; assay type: functional
Streptococcus pyogenes = test: as §1; in short: as §2
Staphylococcus aureus [5] = test: Antibacterial activity against Staphylococcus aureus infected in mouse assessed as protection against bacterial infection at 25 mg/kg, ip administered as single dose measured 1 hr postinjection; assay type: functional; conditions: route intraperitoneal

Structure (SMILES)	IC50 [1]	IC50 [3]	MIC (Staphylococcus aureus [4])	other results
Cc1cc2nc(Nc3nc(O)c4ccccc4n3)nc(C)c2cc1C	27100 nM			MIC (Streptococcus pneumoniae): 1 µg/mL (≈ 3.02 µM); MIC (Staphylococcus aureus [2]): > 64 µg/mL
COc1ccc2nc(Nc3nc(O)c4c(C)cccc4n3)nc(C)c2c1	700 nM	1200 nM	2 µg/mL	
COc1cc2nc(Nc3nc(OC)c4ccccc4n3)nc(C)c2cc1OC				Activity (Streptococcus pyogenes): inactive
Cc1ccc2nc(Nc3nc(O)c4ccccc4n3)nc(C)c2c1	209000 nM			MIC (Streptococcus pneumoniae): 16 µg/mL (≈ 50.4 µM); MIC (Staphylococcus aureus [2]): 32 µg/mL (≈ 101 µM)
COc1ccc2c(O)nc(Nc3nc(C)c4cc(OC)ccc4n3)nc2c1	3800 nM	1800 nM	2 µg/mL	
COc1cc2nc(N(C)c3nc(OC)c4ccccc4n3)nc(C)c2cc1OC				Activity (Streptococcus pyogenes): inactive
COc1ccc2nc(Nc3nc(O)c4ccc(N(C)C)cc4n3)nc(C)c2c1	400 nM	400 nM	2 µg/mL	
COc1ccc2nc(Nc3nc(O)c4ccc(F)cc4n3)nc(C)c2c1	77800 nM	1900 nM	64 µg/mL	
COc1ccc2nc(Nc3nc(O)c4ccc(N)cc4n3)nc(C)c2c1	4700 nM	4900 nM	1 µg/mL	
COc1ccc2nc(Nc3nc(O)c4ccccc4n3)nc(C)c2c1	4800 nM			MIC (Streptococcus pneumoniae): 0.25 µg/mL (≈ 0.75 µM); MIC (Staphylococcus aureus [2]): 0.5 µg/mL (≈ 1.5 µM)
COc1ccc2nc(Nc3nc(O)c4cc([N+](=O)[O-])ccc4n3)nc(C)c2c1	8700 nM	14900 nM		
COc1ccc2nc(Nc3nc(O)c4c(Cl)cccc4n3)nc(C)c2c1	560 nM	900 nM	1 µg/mL	
CNc1ccc2c(O)nc(Nc3nc(C)c4cc(OC)ccc4n3)nc2c1	500 nM	200 nM	1 µg/mL	
CCNc1ccc2c(O)nc(Nc3nc(C)c4cc(OC)ccc4n3)nc2c1	400 nM	400 nM	1 µg/mL	
COc1ccc2nc(Nc3nc(O)c4c(OC)cccc4n3)nc(C)c2c1	600 nM	1000 nM	2 µg/mL	
COc1ccc2c(C)nc(Nc3nc(O)c4ccccc4n3)nc2c1	70000 nM			MIC (Streptococcus pneumoniae): 32 µg/mL (≈ 96 µM); MIC (Staphylococcus aureus [2]): 32 µg/mL (≈ 96 µM)
COc1ccc2nc(Nc3nc(O)c4cc(C)ccc4n3)nc(C)c2c1	2800 nM	1700 nM	2 µg/mL	
COc1ccc2nc(Nc3nc(O)c4ccc(C)cc4n3)nc(C)c2c1	3700 nM	2000 nM	1 µg/mL	Activity (Staphylococcus aureus [5]): 50%
COc1cc2nc(Nc3nc(O)c4ccccc4n3)nc(C)c2cc1OC	2000 nM			MIC (Streptococcus pneumoniae): 1 µg/mL (≈ 2.75 µM); MIC (Staphylococcus aureus [2]): 4 µg/mL (≈ 11 µM)
COc1cccc2c(C)nc(Nc3nc(O)c4ccccc4n3)nc12	3100 nM			MIC (Streptococcus pneumoniae): 0.25 µg/mL (≈ 0.75 µM); MIC (Staphylococcus aureus [2]): 0.5 µg/mL (≈ 1.5 µM)
COc1ccc2nc(Nc3nc(O)c4ccc(Cl)cc4n3)nc(C)c2c1	> 100000 nM			Activity [3]: inactive; Activity (Staphylococcus aureus [4]): inactive
COc1ccc2nc(Nc3nc(O)c4ccc(NC(C)=O)cc4n3)nc(C)c2c1	5500 nM	5000 nM		
COc1ccc2nc(Nc3nc(O)c4ccc([N+](=O)[O-])cc4n3)nc(C)c2c1	> 100000 nM	400 nM	64 µg/mL	
COc1ccc2nc(Nc3nc(O)c4cccc(OC)c4n3)nc(C)c2c1	> 100000 nM		2 µg/mL	Activity [3]: inactive

From ChEMBL document CHEMBL1143287, “Quinazolin-2-ylamino-quinazolin-4-ols as novel non-nucleoside inhibitors of bacterial DNA polymerase III” (Bioorg Med Chem Lett, 2009)
